Experiments:
[1] = Plasma kinetics of FAA during 5-min intravenous infusion in unanesthetized mice; assay type: in vivo, C57BL/6J male mice; conditions: for plasma area under the curve: 5-min intravenous infusion, mice
Procedure, shortened: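 Male C57BL/6J mice, 2–3 mo, unanesthetized after 3 h recovery at 37°C. Test compound (0.3 or 1.6 nmol per mouse) in HEPES–fatty acid-free BSA (50 mg/mL, pH 7.4) was infused intravenously at variable rate for 5 min. Arterial plasma was sampled at 0–4.9 min, Folch-extracted, pentafluorobenzyl-derivatized, and analysed by NCI GC/MS against a 17:0 internal standard. AUC was derived by trapezoidal integration; n = 2–3.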

[2] = Incorporation of infused FAA into brain lipids of unanesthetized mice; assay type: in vivo, C57BL/6J male mice

O=C(O)CCC/C=C\C/C=C\C/C=C\C/C=C\CCCCCF [FAA, 20-Fluoroarachidonic Acid]
FAA concentration in plasma over time ([1]; 0.3 or 1.6 nmol infused intravenously over 5 min, Fig. 1): increased over time in a dose-dependent manner
plasma area under the curve ([1]; high dose (1.6 nmol)): 0.236 ± 0.0189 µM·h
plasma area under the curve ([1]; low dose (0.3 nmol)): 0.0297 ± 0.0217 µM·h
FAA concentration within brain phospholipids (rank order) ([2]; both doses, end of 5-min infusion, Fig. 2A): highest in PtdIns and ChoGlp, followed by EtnGlp and PtdSer
incorporation coefficient k*, high versus low infusion dose ([2]; brain lipids, 0.3 vs 1.6 nmol, Fig. 3): lower for the high-infusion dose than for the low-infusion dose
FAA detected in brain UFA, triglyceride and cholesteryl ester fractions ([2]; end of 5-min infusion, mouse brain): < 0.01 nmol/g

Source: paper PMC3509950 (Journal of nuclear medicine : official publication, Society …, 2012)
